From the EternaBench riboswitch data

Test system: MS2 coat protein
Assay: apparent Kd, MS2 coat protein; higher = weaker binding; RNA-MaP array
Procedure, shortened: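 Designs measured on fewer than 10 clusters were excluded from the data. The rest were RNAs transcribed from sequenced DNA templates on an Illumina sequencing chip and incubated at room temperature, with or without input ligand, with fluorescently labeled MS2 coat protein at 1.5 nM to 3 μM for 0.8–1.5 h at the lowest to 10–20 min at the highest concentrations. Apparent Kd is the median of the per-cluster binding-curve fits.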

[1] = designed as: ON switch for tryptophan, no ligand
[2] = ligand present: tryptophan, designed as: ON switch for tryptophan
[3] = designed as: ON switch for flavin mononucleotide, no ligand
[4] = ligand present: flavin mononucleotide, designed as: ON switch for flavin mononucleotide
[5] = designed as: OFF switch for flavin mononucleotide, no ligand
[6] = ligand present: flavin mononucleotide, designed as: OFF switch for flavin mononucleotide
[7] = designed as: OFF switch for theophylline, no ligand
[8] = ligand present: theophylline, designed as: OFF switch for theophylline

Sequence | apparent Kd [5] | apparent Kd [6] | also measured
GAUACGCAGUCGGCCGCCACUUGCUAAGGUGACAAACCAAAACAUGAGGAUCACCCAUGUCUGAUAAGGACCGGGACCACCAUGG |  |  | apparent Kd [1]: 79.5 nM; apparent Kd [2]: 81.1 nM
CUAAGAGUUACGGCCGCCACUAGUUGGGAUCCGCCCGUAAAAUCACAUGAGGAUCACCCAUGUCCUAGGACCGGGUAAUCGCAUU |  |  | apparent Kd [1]: 265 nM; apparent Kd [2]: 142 nM
CCUCCUUGUACGGCCGCCACUGCAUCUCUGGAUACUCCGAUAAUACAUGAGGAUCACCCAUGUUACAGGACCGGGUAUAUAUUAC |  |  | apparent Kd [1]: 15 nM; apparent Kd [2]: 16 nM
UAGCAAUGCGAAGGAUAUGUCGCCCUCCCAAGGACAGAAGGUCGGAACUGUUUACAUGAGGAUCACCCAUGUGGUAAUUAACAA |  |  | apparent Kd [3]: 21.8 nM; apparent Kd [4]: 15.6 nM
CUUAGGUGAGGAUAUCCUGAAUGGGUCGCUACCAGCCGUUCGGAGAAGGCACAUGAGGAUCACCCAUGUUUUGA | 34.6 nM | 25.5 nM | 
UUGUUCAGCCUAGGAUAUGGGCAAACAUGAGGAUCACCCAUGUUGAGGCUACCACAAAGCCUGCACCAGAAGGAGGCCUAUACG |  |  | apparent Kd [3]: 9.27 nM; apparent Kd [4]: 5.71 nM
GUGAGACAUGAGGAUCACCCAUGUAAGGAUAUUGCCUCGACCAUAUAAACAUAUCGGACAAGAAGGUACAGGAG | 37.8 nM | 29.1 nM | 
UUAGCACAUGAGGAUCACCCAUGUCAGGAUAUACGGAAUGUCCUCUACAGGGCGCGCUGUAGAAGGGACCGGGC | 9.53 nM | 9.76 nM | 
UUGCUCCAUCAGAAGGUCUACGCACAUGAGGAUCACCCAUGUUCUGGAAUCAUCUUGUGUGCCAAGAAGGAUAUGACUUCAAGU | 545 nM | 363 nM | 
AUUAAUUCAGGAUAUACAUGAGGAUCACCCAUGUGGCGAAAGAACAUAUAGGAAACAAGUAGAAGGGAAUAGAU | 17.9 nM | 16.4 nM | 
AGUUCUGGAGGAUAUACAUCCUCAAUGUCCAACCUGCGGAUACAUGAGGAUCACCCAUGUAGAAGGCCACACAA | 6.53 nM | 9.75 nM | 
CCGCUCGGGACAUGAGGAUCACCCAUGUUACCUUGCCGUGAGAGAAGGGACACGGCCAGCUCAUGUCAGGAUAUCUCAGCGUAU |  |  | apparent Kd [3]: 48.3 nM; apparent Kd [4]: 12.4 nM
GCAGGCGAAGGAUAUACAUGAGGAUCACCCAUGUGUCAAACAAUAAUACCACUCAACUGUAGAAGGUCGGGCGA | 13.9 nM | 11.4 nM | 
CAUUCCAAGGCGGAGGAUAUUCGGAUCGCCACAUGAGGAUCACCCAUGUACGAGUAGUCUGCAACGAAGAAGGCCGUACGUCACCA |  |  | apparent Kd [3]: 10.5 nM; apparent Kd [4]: 6.57 nM
GAGCACUUAGGAUAUUGGUUGACACACAUGAGGAUCACCCAUGUGAUUCCUGCCUUUAACCAAGAAGGAAGAGUAU | 14.7 nM | 13.5 nM | 
ACAUGAGGAUCACCCAUGUUCUCAAGUAUAAUAGAUAAAUCAAGAAGGGCUAAUCGACCGAAUAAGCAGGAUAUUGUGAUAUGG | 18.3 nM | 21.2 nM | 
UGUAUAGCGGCAGGAUAUGAGAGUGUAGGUGCUUCAGAAGGGCCAUGUGACGCUUUAAAUGGGACACAUGAGGAUCACCCAUGU | 18 nM | 13.5 nM | 
GUGUACAUGAGGAUCACCCAUGUGAGAGCCACAUAGGGCCAGAAGGAUAUCUAUACUACCGCGUCAGAGAAGGUCUGUUGAUUU |  |  | apparent Kd [3]: 33.2 nM; apparent Kd [4]: 24.9 nM
GACCCACAUGAGGAUCACCCAUGUCAGGAUAUCCGAUCGUCAAAGACCCAAAUAAUUAGGAGAAGGGACAUUAA | 15 nM | 15.4 nM | 
CCUCCUCAUCGAGGAUAUUGGGUCUGACCUCCAUUUAGACAUGAGGAUCACCCAUGUAAAGUGUCCAAGAAGGCGAUACCGGGA |  |  | apparent Kd [3]: 817 nM; apparent Kd [4]: 648 nM
CGUCGAUAACCACAUGAGGAUCACCCAUGUAAUGUGGUGUGGAGAAGGUCGUGCUAGUUCUAUACGAAGGAUAUCCACGAAUCU | 124 nM | 98.3 nM | 
ACGUUCCUGAGAGGAUAUUCCAACAUGAGGAUCACCCAUGUAGAUGGUCGAUGCUUCCAUUCAGCGAAGAAGGCUCUAAAGGGC | 22.3 nM | 15.7 nM | 
GUGGGCCGGGUAGGAUAUCGACAUGAGGAUCACCCAUGUGUGAGUUGAUGAACUCACGGAUAGCCCGAGAAGGACCUCAGGGCU |  |  | apparent Kd [3]: 17.9 nM; apparent Kd [4]: 16.2 nM
UUUAGUAUCUUAGAUACCAGUUUUGGGUGCUGAACGUCUCACAUGAGGAUCACCCAUGUAAACCCUUGGCAGCUACAUACGUAAA |  |  | apparent Kd [7]: 45.5 nM; apparent Kd [8]: 136 nM
CGUUAAGGCGAGAAGGUGCCGUCCAACAUGAGGAUCACCCAUGUCGGUCGGUGAAUCAAGAGACGCAAGGAUAUCGACAUUAAC | 3.01 nM | 3.46 nM | 
AAAGAAAGAGUGAGGAUAUGAUAUAAACAAAAGUAACAGAAGGCACAUGAGGAUCACCCAUGUGACUAUAGAAU | 6.08 nM | 5.62 nM | 
GGUGCACAUGAGGAUCACCCAUGUGAGGAUAUGUGAAACGAGCUGAAUGCCAACCAAAACAGAAGGCACAAUGG | 18.3 nM | 19 nM | 

Sequence | apparent Kd [5] | apparent Kd [6] | also measured
UUAUAUCUUUAGGAUAUGCUGUGUCGGCAACUAGCAGAAGGAAAGACAUGAGGAUCACCCAUGUUGGUGCGUUC | 58.8 nM | 249 nM | 
ACACAAACAGAAGGAUAUUUCACCAACAAGUCGAAAGAAGGUCUAGUACAUGAGGAUCACCCAUGUCUCAGUACAUCGCCGGUU | 33.7 nM | 30.9 nM | 
CUCUGCUACCGGACUGGUUGGACAUGAGGAUCACCCAUGUACGAGGAUAUACGAAGAAGAACCAGGUAGAAGGCGUUUGGGUAC | 14.4 nM | 28.1 nM | 
CUGUGCGAACAGAAGGUGGCGUGUUAUCGGGACCAAGGAUAUGUUUACUAUUGUGACAAUUCACAUGAGGAUCACCCAUGUACA | 21.7 nM | 15.3 nM | 
CGAAGAAAACGGAAAUCAAUAACAUGAGGAUCACCCAUGUCUCAGGAUAUAAGAGAAGGAUGUAGUUAGAAGGGAGAGUUAUGU |  |  | apparent Kd [3]: 54.7 nM; apparent Kd [4]: 42.4 nM
AGUGCAAAUGUAGGAUAUGGACAUGAGGAUCACCCAUGUCAUUAAUAUUAUCGGUCCAAUUUUCUCCAGAAGGACAAAGGCUUG | 11.6 nM | 10.1 nM | 
ACGUGGCAACAUGAGGAUCACCCAUGUAAAGAUAAUGAUUACAGAAGGCCCGGAGGAAGGCAAAGGGAGGAUAUGUGUGCCUAC |  |  | apparent Kd [3]: 29.8 nM; apparent Kd [4]: 12.7 nM
CUCUAAUAAUAUUUCAACAUGAGGAUCACCCAUGUAAUCAGCAAGGAUAUGGUCUUGAUAAGAACCCAGAAGGUGCAUAUAGAU |  |  | apparent Kd [3]: 22.7 nM; apparent Kd [4]: 14.9 nM
UUUAUUCUCUAUACAUGAGGAUCACCCAUGUCAAUGAUGUGCAGAAGGUGGUUCGGCUGUGACUCCAAGGAUAUGCAGAGAAUU |  |  | apparent Kd [3]: 513 nM; apparent Kd [4]: 115 nM
UGGUUUGUCCAUACAUGAGGAUCACCCAUGUAACACUGGCCCAGAAGGCGAAAAUGGCAGCCAGUCGAGGAUAUGGGCUGUAUG |  |  | apparent Kd [3]: 59.7 nM; apparent Kd [4]: 26.6 nM
UAAGAUUCUGUAGGAUAUCAAAUACAUGAGGAUCACCCAUGUAACCUGAUUUCUGAUCCUCAGUGUGAGAAGGACAAUUAAGCC | 22.1 nM | 21.2 nM | 
CUUCAACAUGAGGAUCACCCAUGUAAGGAUAUCUGCCUCACAGCACCAAAGUGCGGGAAGAGAAGGUACGUAGU | 15.4 nM | 14.5 nM | 
UCUAAAAUCGGAGGAUAUUACGAAGACAUGAGGAUCACCCAUGUAGUGGAACACAUAAGUCGCUCUAAGAAGGCCGCAAUUGAC | 29.5 nM | 34.6 nM | 
GUAAGCAAGCAAGGAUAUGAUAUAAAUUCGAUAUCAGAAGGUGCCUUUCCUAGUCGAAUACAUGAGGAUCACCCAUGUCAGCAA |  |  | apparent Kd [3]: 25.6 nM; apparent Kd [4]: 18 nM
CCUAACUGCGAGAAGGUACAGCGAUAGUGACUGUAAGGAUAUCGGGCGGUGCAUAUCUUAGUAAUACAUGAGGAUCACCCAUGU | 8.7 nM | 6.82 nM | 
CAGUCUCUAGCGGCCGCCACUGUUCUGCUGGUGCUGCUGAACGAACAUGAGGAUCACCCAUGUCUCAGGACCGGGCUUCAGACUC |  |  | apparent Kd [1]: 26.1 nM; apparent Kd [2]: 26.9 nM
CAGCCACAUGAGGAUCACCCAUGUGAUGAUACCAGCUUCGUCUUAAGCCCUUGGCAGCAUAUCUCUUUGUUCUCAUACAUAGCAU |  |  | apparent Kd (designed as: ON switch for theophylline, no ligand): 11.1 nM; apparent Kd (ligand present: theophylline, designed as: ON switch for theophylline): 12.3 nM
CUAGAACAUGAGGAUCACCCAUGUCAGGAUAUUCUUGGAUGCAUCCAAGCGAAAACAAGAAGAAGGGACGUAUA | 10.8 nM | 10.4 nM | 
UCAAUAUGUCGUUGACAUGAGGAUCACCCAUGUACUAACUAGCAGGAUAUCGUGAUUAACCCUACCGAGAAGGGCUGUUGUAUU |  |  | apparent Kd [3]: 40.7 nM; apparent Kd [4]: 34.9 nM
GCGGGACUGUAGAAGGGUUAUCCUUAAGGUCUGAUCACAUGAGGAUCACCCAUGUAACGGGUGGAACAGGAUAUACCAGAUCGC | 42 nM | 48.4 nM | 
GUACCUCCCAAAGGAUAUGGACCGCAGACAUGAGGAUCACCCAUGUAGGACGCACUGUUUGCGCGCCAGAAGGUUGUUAAUCGC | 98.5 nM | 73.2 nM | 
AUGUAGCCGUCGACUGUACCUUAUGCCGAUACCAGCUACCCGUGAAGCCCUUGGCAGCGGGAAACAUGAGGAUCACCCAUGUCAG |  |  | apparent Kd [7]: 23.9 nM; apparent Kd [8]: 41.3 nM
CGGUGAUUCGUAGGAUAUGUAUGAAGCUAGAGAACAGAAGGACGUCGCUACAAAAUUCAAAAUUACAUGAGGAUCACCCAUGUA |  |  | apparent Kd [3]: 25.2 nM; apparent Kd [4]: 16.4 nM
ACGAAACAAGCGGCCGCCACUUCGUGGUGCUAAGGCUUGAUACUACAUGAGGAUCACCCAUGUCGAAGGACCGGGCUUGCGACUG |  |  | apparent Kd [1]: 53.9 nM; apparent Kd [2]: 51.9 nM
GGCGAGACCCAGAAGGUUCGUCCGGAUCCGCGAUAAUACAUGAGGAUCACCCAUGUAAGACCGGGAAAGGAUAUGGGAACAGCG |  |  | apparent Kd [3]: 6.54 nM; apparent Kd [4]: 6.02 nM
CCCAACAUGAGGAUCACCCAUGUUCCGGGUCGAGGACCGGUACGGCCGCCACUCGGUAUGAUGGGUGUGCAGCGUAUCUGCACCA |  |  | apparent Kd [1]: 38.5 nM; apparent Kd [2]: 17.2 nM
ACACCUAUAGUGAGGAUAUAGAUCGAAACAAUCGACAAGAAGGCACAUGAGGAUCACCCAUGUAAGGCGCAAAU | 6.55 nM | 5.97 nM | 
